# Bioassay records deposited in PubChem BioAssay by several laboratories.
# Hits are enriched below; roughly 4.9% of the tested compounds scored in any of these assays.
# APP 5'UTR act: activates APP 5'UTR luciferase reporter; SH-SY5Y APP 5'UTR luciferase reporter, luminescence; zero percent = DMSO vehicle wells; activation, % at 2 µM; 1% of 190,000 active;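 active = activation above a set limit, based on mean plus 3 SD of controls, cut at about 140% in these data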
# STAT1 blocker: STAT1 signaling inhibition | 0.35% of 200,000 active | NIH 3T3 STAT1-luciferase reporter, IFN-gamma, luminescence | inhibition, % at 5.5 µM;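 active = inhibition above a set limit, the mean inhibition across all tested compounds plus 3 SD, cut at about 34% in these data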
# STAT1 activator: STAT1 signaling activation. NIH 3T3 STAT1-luciferase reporter, IFN-gamma, luminescence; 100% = IFN-gamma alone, no compound. activation (% of control), % at 5.5 µM. 2.6% of 200,000 active;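 active = activation above the screen-wide mean activation plus 3 SD, cut at about 130% in these data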
# STAT3 blocker: STAT3 signaling inhibition | U3A cells, IL-6 STAT3-luciferase reporter, luminescence; host cell line lacks STAT1 | inhibition, % at 5.5 µM | 0.89% of 190,000 active;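 active = inhibition above the mean inhibition across all screened compounds plus 3 SD, cut at about 44% in these data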
# NF-kB expr up: NF-kB expression increase, human neuronal cells | AID 1239 | fold change at 12.5 µM | 1.6% of 190,000 active | NF-kB reporter expression; hits give high values; in the data active = fold change above about 3.3
# STAT3 activator: STAT3 signaling activation. 0.91% of 190,000 active. AID 871. activation (% of control), % at 5.6 µM. U3A cells, IL-6 STAT3-luciferase reporter, luminescence; 100% = signal with IL-6 EC80 alone;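 active = activation above the screen-wide mean of compound activation plus 3 SD, cut at about 130% in these data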
#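 System – human U3A cells carrying STAT3-luciferase construct · Probe or stimulus – Interleukin-6, 33 ng/mL · Schedule – compound 1 h, then IL-6 6 h at 37 °C · Signal – luminescence from STAT3-driven luciferase reporter · Evaluation – percent of IL-6-only median luminescence · Benchmarks – IL-6-only high control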
# STAT1 activ conf: STAT1 activation, confirmation assay; shares compounds with STAT1 activator; NIH 3T3 STAT1-luciferase reporter, IFN-gamma potentiation, luminescence; 100% = IFN-gamma EC80 alone, no compound; activation (% of control), % at 5.7 µM; 97% of 1,200 active;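 active = activation above a set limit carried over from the earlier primary STAT1 screen, cut at about 140% in these data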
# NFkB act: counter-screen for STAT1 activators: NF-kappaB activation; activation (% of control), % at 5.7 µM; shares compounds with STAT1 activator; HEK293T NF-kB luciferase reporter, TNF-alpha stimulated, luminescence; 100% = TNF-alpha with vehicle only; 43% of 1,200 active; AID 1306;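 active = activation above the mean of solvent-only control wells plus 3 SD, set per campaign, cut at about 130% in these data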;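 also: TNF-alpha given at a submaximal dose yielding about 80% of full reporter signal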
# STAT3 act 2: activates human STAT3, counter-screen to STAT1 activators | activation (% of control), % at 5.7 µM | U3A cells STAT3-luciferase reporter, IL-6, luminescence; cells lack STAT1; 100 = IL-6 alone, no compound effect | shares compounds with STAT1 activator | 46% of 1,200 active | AID 1316;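 active = activation above the solvent-only control well mean plus 3 SD, set per plate batch, cut at about 110% in these data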;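 also: higher means more STAT3 reporter activation so hits are non-selective activators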
# Hits are given with their value; – = inactive; · = not tested or not shown.
SMILES,APP 5'UTR act,STAT1 blocker,STAT1 activator,STAT3 blocker,NF-kB expr up,STAT3 activator,STAT1 activ conf,NFkB act,STAT3 act 2
CS(=O)(=O)c1cnc2c(-c3ccc(F)cc3)cnn2c1N,–,–,162,–,3.5,–,189,–,–
N/C(=N\OC(=O)COc1ccc(Cl)cc1Cl)c1ccncc1,175,–,155,–,6.2,–,206,146,124
CSc1nc2ccc(NC(=O)c3ccc(Cl)s3)cc2s1,138,–,186,·,–,·,181,140,–
O=C(Nc1ccc2c(c1)CCC2)Nc1ccc2c(c1)OCO2,–,–,160,–,–,–,167,–,111
CCc1c(C)[nH]n(-c2nc(-c3ccccc3)cs2)c1=O,–,–,–,–,–,–,·,·,·
c1ccc(-c2nc3c(ccc4ccccc43)[nH]2)nc1,–,–,173,–,3.7,–,187,–,130
CCOC(=O)c1cc(-c2ccc(F)cc2)n(CC(=O)NCc2cccnc2)c1C,–,–,–,–,–,–,·,·,·
O/N=C/C1=C(Cl)c2ccccc2CC1,–,–,–,–,–,–,·,·,·
CCn1ccc(C(=O)Nc2ccc(N(C)C(C)=O)cc2)n1,–,–,–,–,–,–,·,·,·
S=C(c1ccc(-c2ccc(Br)cc2)o1)N1CCCCC1,159,–,170,–,5.6,–,210,145,114
O=C(Nc1ccc(-n2cccc2)cc1)C1CC1,–,–,–,–,–,–,·,·,·
O=C(Nc1ccc(N2CCOCC2)c(Cl)c1)c1ccc(Cl)cc1,–,–,–,–,–,–,·,·,·
COc1cccc(CN2CCN(Cc3ccc(OC)c(OC)c3)CC2CCO)c1 (stereo unspecified),–,–,–,–,–,–,·,·,·
CCC(=O)Nc1nc(-c2ccc3c(c2)OCCO3)cs1,147,–,153,–,7.1,–,212,145,–
Cc1nn(-c2ccc(C(=O)O)cc2)c(N)c1-c1ccccc1,–,–,160,–,4.9,–,200,140,139
CCCCn1nnnc1SCC(=O)c1ccc(C)c(C)c1,–,–,–,–,–,–,·,·,·
Cc1ccc2nc(-c3ccc(N4C(=O)CC(N5CCCC(C)C5)C4=O)cc3)sc2c1 (stereo unspecified),–,–,–,–,–,–,·,·,·
CCCCC(=O)NC1(C(F)(F)F)NC(=O)N(Cc2ccccc2)C1=O (stereo unspecified),–,–,–,–,–,–,·,·,·
Cc1ccc(Nc2ccccc2)cc1,–,–,–,–,–,–,·,·,·
CCOc1ccc(-n2c(=O)c3sccc3n(Cc3ccc(C)cc3)c2=O)cc1,–,–,–,–,–,–,·,·,·
Cc1cc(C(=O)CN2C(=O)NC3(CCCCC3C)C2=O)c(C)n1Cc1cccs1 (stereo unspecified),–,–,155,–,–,–,175,–,125
COc1ccccc1N1C(=O)c2cccc3c(C(=O)O)ccc(c23)C1=O,–,–,–,–,–,–,·,·,·
Cc1cccc(Nc2nc(-c3ccc4c(c3)OCCO4)cs2)c1,161,–,158,–,–,–,217,144,–
Cc1ccnc(NC(=O)Nc2ccc3c(c2)N(C)C(=O)CS3)c1,–,–,181.2,–,–,–,191.7,134.7,–
O=C(Nc1ccc2c(c1)OCO2)c1ccc(Br)s1,162,–,181,–,10,–,204,–,132
CC(C)(C)c1ccc(NC(=O)Nc2ccc(F)cc2)cc1,162,–,176,–,4.2,–,213,138,126
